Experimental data as given in ChEMBL document CHEMBL1135063, “Cytotoxic and antibacterial activity of 2-oxopurine derivatives” (Bioorg Med Chem Lett, 2002).
≈ marks a conversion by molar mass, not a printed value.

Columns and labels:
[1] = system: K562; test: Cytotoxicity against chronic myelogenous leukemia cell line K-562 was determined by measuring [3H]thymidine incorporation at a concentration 10 ug/mL after 48 h; type: functional; conditions: Homo sapiens
Method in brief: (§1)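 K-562 cells in RPMI 1640 with 10% FCS, 2 mM L-glutamine and kanamycin, humidified 5% CO2. Log-phase cells seeded at 2 × 10^4 cells/mL and exposed to compound (DMSO, 0.05% final) over a 10 to 0.078 range for 48 h. Cells were then pulsed 2 h with [3H]-thymidine, filter-harvested and cell-associated radioactivity counted. Percent inhibition or IC50 is reported with SD.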

[2] = system: K562; test: Cytotoxicity against chronic myelogenous leukemia cell line K-562 was determined by measuring [3H]thymidine incorporation at a concentration of 10 ug/mL after 5 h; type: functional; conditions: Homo sapiens
Method in brief: (§2)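 K-562 cells in RPMI 1640 with 10% FCS, 2 mM L-glutamine and kanamycin, 5% CO2. Log-phase cells seeded at 4 × 10^4 cells/mL and exposed to compound (DMSO, 0.05% final) over a 10 to 0.078 range for 5 h. Cells were then pulsed 2 h with [3H]-thymidine, harvested onto fiberglass filters and counted. IC50 is the concentration inhibiting incorporation by 50%. Values are given with SD.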

[3] = system: K562; test: Cytotoxicity against chronic myelogenous leukemia cell line K-562 was determined by measuring [3H]-thymidine incorporation at a concentration of 1.25 ug/mL after 5 h; type: functional; conditions: Homo sapiens; method in brief: as §2
[4] = system: K562; test: Cytotoxicity against chronic myelogenous leukemia cell line K-562 was determined by measuring [3H]thymidine incorporation at a concentration of 1.25 ug/mL after 48 h; type: functional; conditions: Homo sapiens; method in brief: as §1
[5] = system: K562; test: Cytotoxicity against chronic myelogenous leukemia cell line K-562 was determined by measuring [3H]thymidine incorporation after 48 h; type: functional, cell-based; conditions: Homo sapiens; method in brief: as §1
[6] = system: K562; test: Concentration that reduces [3H]thymidine incorporation by 50% in chronic myelogenous leukemia cell line K-562 after 5 h; type: functional, cell-based; conditions: Homo sapiens; method in brief: as §2
[7] = system: Mycobacterium avium; test: Tested for percent inhibition against Mycobacterium avium at 12.5 ug/mL; type: functional
[8] = system: Mycobacterium tuberculosis; test: Tested for percent inhibition against Mycobacterium tuberculosis at 12.5 ug/mL; type: functional
Method in brief: (§3)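 M. tuberculosis H37Rv (ATCC 27294) grown in BACTEC 12B medium; inhibition read out by Microplate Alamar Blue assay.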

[9] = system: Vero; test: Tested for inhibition against Vero cells at 12.5 ug/mL; type: functional, cell-based; conditions: Chlorocebus sabaeus
[10] = system: Lacticaseibacillus casei; test: Tested for antibacterial activity against Lactobacillus casei; type: functional
[11] = system: Mycobacterium tuberculosis; test: Tested for antibacterial activity against Mycobacterium tuberculosis; type: functional; method in brief: as §3
[12] = system: K562; test: Cytotoxicity against chronic myelogenous leukemia cell line K-562 was determined by measuring [3H]thymidine incorporation at a concentration of 1.00 ug/mL after 48 h; type: functional; conditions: Homo sapiens; method in brief: as §1
[13] = system: K562; test: Cytotoxicity against chronic myelogenous leukemia cell line K-562 was determined by measuring [3H]thymidine incorporation at a concentration of 1.00 ug/mL after 5 h; type: functional; conditions: Homo sapiens; method in brief: as §2
[14] = system: Mycobacterium tuberculosis; test: Tested for percent inhibition against Mycobacterium tuberculosis at concentration of 12.5 ug/mL; type: functional; method in brief: as §3
[15] = system: Mycobacterium tuberculosis; test: Tested for percent inhibition against Mycobacterium tuberculosis at 12.5 ug/mL concentration; type: functional; method in brief: as §3
[16] = system: K562; test: Cytotoxicity against chronic myelogenous leukemia cell line K-562 determined using [3H]thymidine incorporation at a concentration 10 ug/mL after 48 h; type: functional; conditions: Homo sapiens; method in brief: as §1
[17] = system: K562; test: Cytotoxicity against chronic myelogenous leukemia cell line K-562 determined using [3H]thymidine incorporation at a concentration of 1.00 ug/mL after 48 h; type: functional; conditions: Homo sapiens; method in brief: as §1
[18] = system: K562; test: Cytotoxicity against chronic myelogenous leukemia cell line K-562 was determined by measuring [3H]thymidine incorporation at a concentration of 10 ug/mL after 48 h; type: functional; conditions: Homo sapiens; method in brief: as §1
[19] = system: Lacticaseibacillus casei; test: Tested for inhibitory effect on Gram-positive bacterium; Lactobacillus casei; type: functional
[20] = system: K562; test: Cytotoxicity against chronic myelogenous leukemia cell line K-562 was determined by measuring [3H]thymidine incorporation at a concentration 1 ug/mL after 48 h; type: functional; conditions: Homo sapiens; method in brief: as §1
[21] = system: K562; test: Cytotoxicity against chronic myelogenous leukemia cell line K-562 was determined by measuring [3H]thymidine incorporation at a concentration of 1 ug/mL after 5 h; type: functional; conditions: Homo sapiens; method in brief: as §2
[22] = system: Mycobacterium tuberculosis; test: Antibacterial activity was evaluated against Mycobacterium tuberculosis; type: functional; method in brief: as §3
[23] = system: K562; test: Cytotoxicity against chronic myelogenous leukemia cell line K-562 was determined by measuring [3H]thymidine incorporation after 5 h; type: functional, cell-based; conditions: Homo sapiens; method in brief: as §2
[24] = system: Mycobacterium tuberculosis; test: Tested for percent inhibition against Mycobacterium tuberculosis at a concentration of 12.5 ug/mL; type: functional; method in brief: as §3

Row | SMILES | inhibition at 10 µg/mL [1] | inhibition at 10 µg/mL [2] | inhibition at 1.25 µg/mL [4] | IC50 [5] | IC50 [6] | further results
1 | O=C1Nc2c(ncn2Cc2ccccc2)C(C#CC2CC2)(C(F)(F)F)N1Cc1ccccc1 (configuration not stated) | 100% | 94% | 99% | 0.2 µg/mL (≈ 0.444 µM) | 0.4 µg/mL (≈ 0.888 µM) | inhibition at 1.25 µg/mL [3]: 66%
2 | O=c1nc2c(ncn2Cc2ccccc2)c(C#Cc2ccccc2)n1Cc1ccccc1 | 100% |  |  | 0.7 µg/mL (≈ 1.68 µM) | 1 µg/mL (≈ 2.4 µM) | inhibition at 12.5 µg/mL [7]: 60%; inhibition at 12.5 µg/mL [8]: 95%; IC50 [9]: < 0.2 µg/mL; MIC [10]: > 10 µg/mL; MIC [11]: 12.5 µg/mL (≈ 30 µM); inhibition at 1 µg/mL [12]: 90%; inhibition at 1 µg/mL [13]: 48%
3 | O=c1nc2c(ncn2Cc2ccccc2)c(-c2cccs2)n1Cc1ccccc1 |  |  |  |  |  | MIC [10]: > 10 µg/mL; inhibition at 12.5 µg/mL [14]: 0%
4 | CCC1(c2ccccc2)c2ncn(Cc3ccccc3)c2NC(=O)N1Cc1ccccc1 (configuration not stated) | 80% |  |  |  |  | 
5 | CC(C)c1c2ncn(Cc3ccccc3)c2nc(=O)n1Cc1ccccc1 | 18% |  |  | > 10 µg/mL |  | 
6 | O=c1nc2c(ncn2Cc2ccccc2)c(-c2ccccc2)n1Cc1ccccc1 | 70% |  |  |  |  | inhibition at 12.5 µg/mL [15]: 0%; MIC [10]: > 10 µg/mL
7 | CC1c2ncn(Cc3ccccc3)c2NC(=O)N1Cc1ccccc1 (configuration not stated) | 98% | 76.4% | 33% | 1.4 µg/mL (≈ 4.21 µM) | 2.5 µg/mL (≈ 7.52 µM) | 
8 | O=C1Nc2c(ncn2Cc2ccccc2)C(c2ccccc2)N1Cc1ccccc1 (configuration not stated) | 90% | 69% | 85% | 0.2 µg/mL (≈ 0.507 µM) | 5.1 µg/mL (≈ 12.9 µM) | inhibition at 1.25 µg/mL [3]: 9.1%
9 | O=C1Nc2c(ncn2Cc2ccccc2)C(C#Cc2ccccc2)N1Cc1ccccc1 (configuration not stated) |  |  |  | 0.8 µg/mL (≈ 1.91 µM) | 1.4 µg/mL (≈ 3.35 µM) | inhibition at 10 µg/mL [16]: 100%; inhibition at 1 µg/mL [13]: 20%; inhibition at 1 µg/mL [17]: 59%
10 | O=c1nc2c(ncn2Cc2ccccc2)c(C(F)(F)F)n1Cc1ccccc1 | 11% |  |  | > 10 µg/mL |  | 
11 | O=c1nc2c(cn1Cc1ccccc1)ncn2Cc1ccccc1 |  | 16% | 5.7% | > 10 µg/mL | > 10 µg/mL | inhibition at 10 µg/mL [18]: 37%; inhibition at 1.25 µg/mL [3]: 4.4%
12 | O=C1N(Cc2ccccc2)c2nc[nH]c2C(c2ccccc2)N1Cc1ccccc1 (configuration not stated) | 32% |  |  | > 10 µg/mL |  | MIC [19]: 10 µg/mL (≈ 25.3 µM)
13 | O=c1nc2c(ncn2Cc2ccccc2)c(C#CC2CC2)n1Cc1ccccc1 | 97% | 98% | 100% | 0.2 µg/mL (≈ 0.526 µM) | 0.4 µg/mL (≈ 1.05 µM) | inhibition at 1.25 µg/mL [3]: 98%
14 | O=C1Nc2[nH]cnc2C(C#CC2CC2)(C(F)(F)F)N1 (configuration not stated) |  |  |  | > 1 µg/mL | > 1 µg/mL | inhibition at 1 µg/mL [20]: 0.8%; inhibition at 1 µg/mL [21]: 0.3%
15 | O=C1Nc2ncn(Cc3ccccc3)c2C(c2ccccc2)N1Cc1ccccc1 (configuration not stated) | 48% |  |  | > 10 µg/mL |  | 
16 | Clc1nc(-c2cccs2)c2ncn(Cc3ccccc3)c2n1 |  |  |  |  |  | MIC [22]: 1.56 µg/mL (≈ 4.77 µM)
17 | Sc1ncnc2nc[nH]c12 [MERCAPTOPURINE ANHYDROUS] |  |  |  | 0.4 µg/mL (≈ 2.63 µM) |  | IC50 [23]: 8.5 µg/mL (≈ 55.9 µM)
18 | CC(C)C1c2ncn(Cc3ccccc3)c2NC(=O)N1Cc1ccccc1 (configuration not stated) | 51% |  |  | 10 µg/mL (≈ 27.7 µM) |  | 
19 | O=c1nc2c(ncn2Cc2ccccc2)c(-c2ccco2)n1Cc1ccccc1 |  |  |  |  |  | inhibition at 12.5 µg/mL [24]: 0%; MIC [10]: > 10 µg/mL
20 | O=C1Nc2c(ncn2Cc2ccccc2)C(C#CC2CC2)N1Cc1ccccc1 (configuration not stated) | 98% | 90% | 42% | 1.3 µg/mL (≈ 3.4 µM) | 1.6 µg/mL (≈ 4.18 µM) | inhibition at 1.25 µg/mL [3]: 35%
21 | O=C1Nc2c(ncn2Cc2ccccc2)C(C(F)(F)F)N1Cc1ccccc1 (configuration not stated) | 97% | 51% | 26% | 2 µg/mL (≈ 5.18 µM) | 10 µg/mL (≈ 25.9 µM) | inhibition at 1.25 µg/mL [3]: 15.4%
